The results in this text go back to ChEMBL document CHEMBL1772954, “Antifungal, cytotoxic and SAR studies of a series of N-alkyl, N-aryl and N-alkylphenyl-1,4-pyrrolediones and related compounds” (Bioorg Med Chem, 2011).

In brackets after ≈: the same amount, converted by molar mass. Bounds are passed on as bounds.

One data set concerns MCF7. As to the kind of experiment: Cytotoxicity against human MCF7 cells assessed as cell growth after 2 days by sulforhodamine B assay. The settings on record: MCF7, 48 h. The format is functional. In outline:
(§1)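 NCI cell lines were run by the Monks method: cells were plated with compounds from DMSO stocks and incubated 2 days at 37 °C in 5% CO2, in duplicate. Cells were fixed with cold TCA, stained with 0.4% SRB, and the bound dye was solubilized in 10 mM tris-base and read at 515 nm. The zero-day control was subtracted, and GI50 was taken from the curves.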
(The SRB assay estimates cell density from bound dye.)

A further data set concerns NCI-H460. Put plainly: Cytotoxicity against human H460 cells assessed as cell growth after 2 days by sulforhodamine B assay. It is filed as functional. Conditions: NCI-H460, 48 h. An outline of the steps: as §1
The next data set has as its system SF-268. Put plainly: Cytotoxicity against human SF268 cells assessed as cell growth after 2 days by sulforhodamine B assay. It is filed as functional. The settings on record: SF-268, 48 h. In outline:
as §1

A short description of data set [1]: Cytotoxicity against human erythrocytes assessed as hemolysis by spectrometric analysis. The format is cell-based, Erythrocyte. An outline of the steps: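 Human heparinized red blood cells were washed in PBS at pH 7.0 and suspended at 4% in sterile 5% glucose. Compounds from DMSO stocks were diluted in 5% glucose to final concentrations of 250 to 0.24 µg/ml and incubated with the cells at 37 °C. Released hemoglobin was read at 540 nm. HC50 is the concentration giving 50% lysis relative to the drug-free value.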

A further data set relates to Candida albicans. As to the kind of experiment: Antifungal activity against Candida albicans ATCC 10213. The format is functional. In outline:
(§2)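 CLSI M27-A3 broth microdilution in RPMI-1640 buffered to pH 7.0 with MOPS. Inoculum 1-5 × 10^3 CFU/mL. Compound twofold dilutions from 250 to 0.24 µg/ml, final DMSO <1%. Incubated at 35 °C in a moist, dark chamber and read at 48 h. MIC is the lowest concentration giving total growth inhibition. For MFC, 5 µL from clear wells was plated in duplicate on SDA; MFC is the lowest concentration with no growth.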

Another data set concerns Candida tropicalis. As to the kind of experiment: Antifungal activity against Candida tropicalis C 131 2000. The format is functional. In outline: as §2
A further data set concerns Saccharomyces cerevisiae. As to the kind of experiment: Antifungal activity against Saccharomyces cerevisiae ATCC 9763. The format is functional. In outline:
as §2

In the next data set the test system is Cryptococcus neoformans. Put plainly: Antifungal activity against Cryptococcus neoformans ATCC 32264. The format is functional. An outline of the steps:
as §2

The next data set has as its system Aspergillus fumigatus. Put plainly: Antifungal activity against Aspergillus fumigatus ATCC 26934. The format is functional. In outline: (§3)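 Broth microdilution per CLSI M38-A2 in RPMI-1640 with MOPS at pH 7.0. Inoculum 1-5 × 10^3 CFU/mL, with twofold compound dilutions spanning 250-0.24 µg/ml (final DMSO <1%). Plates incubated at 35 °C, moist and dark, and read when the control fungus had grown. MIC is total growth inhibition. MFC comes from subculturing clear wells in duplicate onto SDA.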

For another data set, the system named is Aspergillus flavus. As to the kind of experiment: Antifungal activity against Aspergillus flavus ATCC 9170. The format is functional. An outline of the steps:
as §3

Another data set concerns Aspergillus niger. Put plainly: Antifungal activity against Aspergillus niger ATCC 9029. It is filed as functional. In outline:
as §3

The next data set relates to Nannizzia gypsea. Put plainly: Antifungal activity against Microsporum gypseum C 115 2000. It is filed as functional. An outline of the steps:
(§4)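 Dermatophytes tested by CLSI M38-A2 microdilution in MOPS-buffered RPMI-1640 at pH 7.0. Inoculum 1-5 × 10^3 CFU/mL; compounds 250 to 0.24 µg/ml in twofold steps, final DMSO <1%. Incubated at 28 °C in a moist, dark chamber and read according to control growth. MIC is the lowest concentration with complete inhibition. MFC is the lowest concentration with no growth after duplicate subculture on SDA.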

A further data set has as its system Trichophyton rubrum. Put plainly: Antifungal activity against Trichophyton rubrum C 113 2000. The format is functional. In outline: as §4
The test system of data set [2] is Trichophyton mentagrophytes. Put plainly: Antifungal activity against Trichophyton mentagrophytes ATCC 9972. The format is functional. An outline of the steps:
as §4

Usually GI50 stands for the concentration giving 50% growth inhibition. The HC50 is the concentration giving 50% haemolysis. By MFC is commonly meant the smallest concentration meeting the test's criterion for killing the fungus. High values mean less potent killing, low ones more potent killing. As usually defined, the MIC is the smallest concentration in the dilution series that meets the test's criterion for growth inhibition. Regarding `O=C1C(Cl)=C(Cl)C(=O)N1CCCc1ccccc1`, the GI50 in the data set on MCF7, in the data set with NCI-H460 and in the data set with SF-268 was above 10 µg/mL in each case. For the same compound, in data set [1], the HC50 was above 250 µg/mL. The MFC is 15.6 µg/mL (≈ 55 µM) against Candida albicans; 15.6 µg/mL (≈ 55 µM) with Candida tropicalis; 3.9 µg/mL (≈ 13.7 µM) with Saccharomyces cerevisiae; 3.9 µg/mL (≈ 13.7 µM) in the data set with Cryptococcus neoformans; 31.2 µg/mL (≈ 110 µM) in the data set with Aspergillus fumigatus; 31.2 µg/mL (≈ 110 µM) against Aspergillus flavus. Further, the MFC in the data set on Aspergillus niger stood at 15.6 µg/mL (≈ 55 µM); against Nannizzia gypsea it was 15.6 µg/mL (≈ 55 µM); with Trichophyton rubrum, 7.81 µg/mL (≈ 27.5 µM); in data set [2], 7.81 µg/mL (≈ 27.5 µM). The MIC against Candida albicans came to 7.81 µg/mL (≈ 27.5 µM); with Candida tropicalis it was 7.81 µg/mL (≈ 27.5 µM); against Saccharomyces cerevisiae it was 3.9 µg/mL (≈ 13.7 µM); against Cryptococcus neoformans, 3.9 µg/mL (≈ 13.7 µM); in the data set with Aspergillus fumigatus it was 15.6 µg/mL (≈ 55 µM); in the data set on Aspergillus flavus, 15.6 µg/mL (≈ 55 µM). Moreover, the MIC against Aspergillus niger was found to be 15.6 µg/mL (≈ 55 µM); against Nannizzia gypsea, 15.6 µg/mL (≈ 55 µM); in the data set with Trichophyton rubrum, 3.9 µg/mL (≈ 13.7 µM); in [2], 3.9 µg/mL (≈ 13.7 µM).
As for `O=C1C=CC(=O)N1Cc1ccccc1`, the GI50 in the data set with MCF7, with NCI-H460 and with SF-268 was above 10 µg/mL in each case. Also, the concentration for 50% haemolysis (HC50) in data set [1] is above 250 µg/mL. For the same compound, the MFC is 7.81 µg/mL (≈ 41.7 µM) with Candida albicans; 15.6 µg/mL (≈ 83.5 µM) against Saccharomyces cerevisiae; 15.6 µg/mL (≈ 83.5 µM) in the data set with Cryptococcus neoformans; 250 µg/mL (≈ 1340 µM) against Aspergillus fumigatus; 125 µg/mL (≈ 668 µM) in the data set on Aspergillus flavus; 62.5 µg/mL (≈ 334 µM) against Aspergillus niger. Also, the MFC (against Nannizzia gypsea; against Trichophyton rubrum; in data set [2]) was 7.81 µg/mL (≈ 41.7 µM) throughout. In addition, the MIC amounted to 3.9 µg/mL (≈ 20.8 µM) in the data set on Candida albicans; 15.6 µg/mL (≈ 83.5 µM) in the data set on Candida tropicalis; 7.81 µg/mL (≈ 41.7 µM) against Saccharomyces cerevisiae; 7.81 µg/mL (≈ 41.7 µM) with Cryptococcus neoformans; 125 µg/mL (≈ 668 µM) against Aspergillus fumigatus; 62.5 µg/mL (≈ 334 µM) against Aspergillus flavus. The MIC was 31.2 µg/mL (≈ 167 µM) against Aspergillus niger, 3.9 µg/mL (≈ 20.8 µM) in the data set with Nannizzia gypsea, 3.9 µg/mL (≈ 20.8 µM) against Trichophyton rubrum and 3.9 µg/mL (≈ 20.8 µM) in data set [2].
For the compound `CC1=CC(=O)N(Cc2ccccc2)C1=O`, the GI50 in the data set with MCF7, with NCI-H460 and with SF-268 was above 10 µg/mL each time. Moreover, the HC50 in data set [1] was above 250 µg/mL. Moreover, the minimum fungicidal concentration (MFC) was determined as 125 µg/mL (≈ 621 µM) against Candida albicans; 250 µg/mL (≈ 1240 µM) with Candida tropicalis; 62.5 µg/mL (≈ 311 µM) in the data set on Saccharomyces cerevisiae; 31.2 µg/mL (≈ 155 µM) in the data set on Cryptococcus neoformans; 62.5 µg/mL (≈ 311 µM) in the data set with Aspergillus fumigatus; 125 µg/mL (≈ 621 µM) in the data set with Aspergillus flavus. Further, the MFC in the data set with Aspergillus niger was 125 µg/mL (≈ 621 µM); in the data set with Nannizzia gypsea, 7.81 µg/mL (≈ 38.8 µM); in the data set on Trichophyton rubrum it was 7.81 µg/mL (≈ 38.8 µM); in [2], 31.2 µg/mL (≈ 155 µM). Besides, the MIC against Candida albicans was 62.5 µg/mL (≈ 311 µM); against Candida tropicalis, 125 µg/mL (≈ 621 µM); in the data set on Saccharomyces cerevisiae, 31.2 µg/mL (≈ 155 µM); in the data set with Cryptococcus neoformans, 15.6 µg/mL (≈ 77.7 µM); in the data set on Aspergillus fumigatus, 31.2 µg/mL (≈ 155 µM); against Aspergillus flavus it was 62.5 µg/mL (≈ 311 µM). The MIC against Aspergillus niger stood at 62.5 µg/mL (≈ 311 µM); in the data set with Nannizzia gypsea, 3.9 µg/mL (≈ 19.4 µM); against Trichophyton rubrum, 3.9 µg/mL (≈ 19.4 µM); in data set [2], 31.2 µg/mL (≈ 155 µM).
For the compound `CC1=CC(=O)N(CCCc2ccccc2)C1=O`, the GI50 in the data set with MCF7, in the data set with NCI-H460 and with SF-268 was above 10 µg/mL in each case. The HC50 in data set [1] was above 250 µg/mL. Moreover, the MFC against Candida albicans came to 125 µg/mL (≈ 545 µM); with Candida tropicalis it was 125 µg/mL (≈ 545 µM); against Saccharomyces cerevisiae it was 62.5 µg/mL (≈ 273 µM); with Cryptococcus neoformans, 31.2 µg/mL (≈ 136 µM); against Aspergillus fumigatus it was 31.2 µg/mL (≈ 136 µM); against Aspergillus flavus, 31.2 µg/mL (≈ 136 µM). The MFC against Aspergillus niger was 31.2 µg/mL (≈ 136 µM); against Nannizzia gypsea, 7.81 µg/mL (≈ 34.1 µM); in the data set with Trichophyton rubrum it was 3.9 µg/mL (≈ 17 µM); in data set [2], 31.2 µg/mL (≈ 136 µM). Further, the MIC in the data set on Candida albicans is 62.5 µg/mL (≈ 273 µM); with Candida tropicalis, 125 µg/mL (≈ 545 µM); with Saccharomyces cerevisiae, 15.6 µg/mL (≈ 68.2 µM); against Cryptococcus neoformans it was 15.6 µg/mL (≈ 68.2 µM); against Aspergillus fumigatus it was 15.6 µg/mL (≈ 68.2 µM); against Aspergillus flavus, 31.2 µg/mL (≈ 136 µM). Also, the MIC with Aspergillus niger worked out at 31.2 µg/mL (≈ 136 µM); against Nannizzia gypsea it was 3.9 µg/mL (≈ 17 µM); against Trichophyton rubrum, 1.95 µg/mL (≈ 8.5 µM); in data set [2] it was 15.6 µg/mL (≈ 68.2 µM).
